# Experimental data: PubChem BioAssay AID624016 (Broad Institute, 2012)
# Active and inactive are the calls of the source.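 Rule for the calls: active = fitted curve reaching 35% inhibition at both 405 and 600 nm absorbance, in duplicate, within twice the top valid dose; inactive = the rest, including signal rising instead of falling.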
# Tested on: P. aeruginosa + EDDHA, pyoverdine absorbance 405 nm, 24-30 h
# Assay: bacterial growth inhibition with EDDHA chelator – absorbance 405 nm, dry powder, set 4, dose response (AID 624016)
# Details: not given
# Method in brief: (§1)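 Assay system – Pseudomonas aeruginosa strain ATCC 15692, whole bacterial cells · Amount – final OD600 0.0000005 · Dosing – 3-fold compound dilution series prepared from 10 mM stock · Buffer or medium – succinate M9 medium, pH 7.0, with 2 µM EDDHA iron chelator (final) · Schedule – 24-30 h exposure at 37 °C · Detection – absorbance at 405 nm reflecting pyoverdine production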
row,SMILES,AC35
1,N#CC(c1ccc(Cl)cc1)c1cccc(C(F)(F)F)n1 (configuration not stated),8.64 µM
2,N#CC(c1ccc(Cl)cc1)c1ncccc1Cl (configuration not stated),10.7 µM
3,N#CC(c1ccc(F)cc1)c1cccc(C(F)(F)F)n1 (configuration not stated),28.9 µM
4,N#CC(c1cccc(Cl)n1)c1ccc(Cl)cc1F (configuration not stated),22.3 µM
5,N#CC(c1cccc(C(F)(F)F)n1)c1ccc(Cl)cc1F (configuration not stated),15 µM
6,N#CC(c1ccc(C(F)(F)F)cc1)c1cccc(C(F)(F)F)n1 (configuration not stated),> 50 µM (inactive)

# Tested on: not listed separately
# Assay: as above
# Details: P. aeruginosa + EDDHA, pyoverdine absorbance 405 nm, 24-30 h; at 16 µM (top of the series)
# Method in brief: as §1
row,SMILES,"activity change, negative = inhibition"
1,Cc1ccc(C(C#N)c2ccccc2OC(F)(F)F)nc1C#N (configuration not stated),-24.9% (inactive)

# Same assay, conditions: P. aeruginosa + EDDHA, pyoverdine absorbance 405 nm, 24-30 h; at 50 µM (top of the series)
row,SMILES,"activity change, negative = inhibition"
1,N#CC(c1ccc(Cl)cc1)c1ccc(C(F)(F)F)c(Cl)n1 (configuration not stated),20.6% (inactive)
2,CCCCC(C#N)c1ccc(Cl)cc1F (configuration not stated),5.25% (inactive)
3,CCCCC(C#N)c1ccc(Cl)cc1Cl (configuration not stated),-5.19% (inactive)
4,CCCCC(C#N)c1ccc(F)cc1 (configuration not stated),-0.303% (inactive)
5,CCCC(C#N)c1ccc(Cl)cc1 (configuration not stated),-8.71% (inactive)
6,N#Cc1ccc(C(C#N)c2ccc(Cl)cc2Cl)nc1 (configuration not stated),-0.009% (inactive)
7,N#CC(c1ccc(F)cc1)c1ccc(C(F)(F)F)c(Cl)n1 (configuration not stated),-4.12% (inactive)
8,CCCCC(C#N)c1ccc(C(F)(F)F)cc1 (configuration not stated),-3.25% (inactive)
9,N#CC(c1cccc(C(F)(F)F)n1)c1ccccc1OC(F)(F)F (configuration not stated),-7.92% (inactive)
10,CCCCC(C#N)c1ccc(Cl)cc1 (configuration not stated),-0.817% (inactive)
11,N#Cc1cccc(C(C#N)c2ccc(Cl)cc2F)n1 (configuration not stated),-15.5% (inactive)
12,N#CC(c1ccc(Cl)cc1Cl)c1ncccc1Cl (configuration not stated),1.29% (inactive)
13,CCCCC(C#N)c1ccccc1OC(F)(F)F (configuration not stated),-2.91% (inactive)
14,CC(C)CC(C#N)c1ccc(Cl)cc1 (configuration not stated),-16.3% (inactive)
15,N#CC(c1ccc(Cl)cc1)c1ccc(C(F)(F)F)cn1 (configuration not stated),3.24% (inactive)
16,N#CC(c1ccc(C(F)(F)F)cc1)c1ccc(C(F)(F)F)c(Cl)n1 (configuration not stated),2.24% (inactive)
17,N#CC(c1ccc(C(F)(F)F)c(Cl)n1)c1ccc(Cl)cc1Cl (configuration not stated),15.9% (inactive)
18,CC(C#N)(c1ccc(Cl)cc1)c1ccc(C(F)(F)F)cn1 (configuration not stated),-4.71% (inactive)
19,N#CC(c1ccc(C(F)(F)F)c(Cl)n1)c1ccccc1OC(F)(F)F (configuration not stated),-6.71% (inactive)
20,N#CC(c1ccc(C(F)(F)F)cc1)c1cccc(Cl)n1 (configuration not stated),-4.32% (inactive)
